# In paper PMC2846203 (Journal of natural products, 2010):
# Like-named read-outs stand apart in the source and are kept apart here. Marks after values point to notes of the source that are not given here.
# What was measured:
# α4β2 nAChR = α4β2 nAChR (Rattus norvegicus, UniProt P09483+P12390); assay: [3H]epibatidine binding assay; conditions: ratio of Ki values
# mice [1] = assay: antagonism of nicotine-induced antinociception, hot-plate test; format: in vivo, mouse; conditions: for times more potent as an antagonist than varenicline in the hot-plate test: ratio of AD50 values
# mice [2] = conditions: mouse, cited from earlier work
# mice [3] = conditions: mouse, cited from earlier work; remark: listed apart in the source
# mice [4] = conditions: mouse, cited from earlier work; remark: listed apart in the source
# mice [5] = conditions: mouse; antagonism of nicotine-induced antinociception; cited from earlier work
# mice [6] = conditions: mouse; antagonism of nicotine-induced antinociception; cited from earlier work; remark: listed apart in the source
# mice [7] = conditions: mouse, cited from earlier work; remark: listed apart in the source
# mice [8] = assay: spontaneous activity; format: in vivo, mouse; conditions: ratio of ED50 values
# mice [9] = assay: hot-plate test; format: in vivo, mouse
# How it was run: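 Mice in a 10 cm glass cylinder on a 55.0 °C hot plate. Two control latencies, at least 10 min apart, per mouse; normal latency 8–12 sec. Endpoint: jumping or paw licking. Eight mice per dose got racemic hydrochloride test compound s.c. and were tested 5 min later. %MPE = [(test−control)/(40−control)]×100; ED50 from dose-response curve.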
# mice [10] = assay: hypothermia; format: in vivo, mouse; conditions: ratio of ED50 values
# How it was run: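 Mouse rectal temperature read by thermistor probe (inserted 24 mm) and digital thermometer, just before and 30 min after s.c. saline or racemic hydrochloride test compound. Change in temperature calculated for each mouse.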
# mice [11] = assay: tail-flick test; format: in vivo, mouse
# How it was run: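 D'Amour–Smith tail-flick in mice. Racemic hydrochloride test compound given s.c., with testing 5 min later. %MPE = [(test−control)/(10−control)]×100. 8–12 mice per dose, minimum four doses; ED50 with confidence limits from the dose-response curve.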
# mice [12] = assay: antagonism of nicotine-induced antinociception, tail-flick test; format: in vivo; conditions: Mus musculus, sc, read-out: AD50 (µg/kg) tail-flick
# Sequence of α4β2 nAChR (P12390 25-500): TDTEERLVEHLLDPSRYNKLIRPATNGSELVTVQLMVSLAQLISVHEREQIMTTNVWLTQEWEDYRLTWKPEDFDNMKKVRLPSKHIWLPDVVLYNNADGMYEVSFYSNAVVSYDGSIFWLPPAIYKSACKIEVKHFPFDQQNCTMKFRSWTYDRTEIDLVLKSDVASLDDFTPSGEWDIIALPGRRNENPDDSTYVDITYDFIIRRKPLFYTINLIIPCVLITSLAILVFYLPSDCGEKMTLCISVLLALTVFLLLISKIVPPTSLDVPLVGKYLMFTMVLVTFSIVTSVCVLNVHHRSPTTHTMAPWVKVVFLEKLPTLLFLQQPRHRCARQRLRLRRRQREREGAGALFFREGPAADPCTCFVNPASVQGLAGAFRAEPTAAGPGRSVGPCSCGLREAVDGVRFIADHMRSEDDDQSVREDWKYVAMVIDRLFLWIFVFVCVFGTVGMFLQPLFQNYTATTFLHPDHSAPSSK
# Sequence of α4β2 nAChR (P09483 31-630): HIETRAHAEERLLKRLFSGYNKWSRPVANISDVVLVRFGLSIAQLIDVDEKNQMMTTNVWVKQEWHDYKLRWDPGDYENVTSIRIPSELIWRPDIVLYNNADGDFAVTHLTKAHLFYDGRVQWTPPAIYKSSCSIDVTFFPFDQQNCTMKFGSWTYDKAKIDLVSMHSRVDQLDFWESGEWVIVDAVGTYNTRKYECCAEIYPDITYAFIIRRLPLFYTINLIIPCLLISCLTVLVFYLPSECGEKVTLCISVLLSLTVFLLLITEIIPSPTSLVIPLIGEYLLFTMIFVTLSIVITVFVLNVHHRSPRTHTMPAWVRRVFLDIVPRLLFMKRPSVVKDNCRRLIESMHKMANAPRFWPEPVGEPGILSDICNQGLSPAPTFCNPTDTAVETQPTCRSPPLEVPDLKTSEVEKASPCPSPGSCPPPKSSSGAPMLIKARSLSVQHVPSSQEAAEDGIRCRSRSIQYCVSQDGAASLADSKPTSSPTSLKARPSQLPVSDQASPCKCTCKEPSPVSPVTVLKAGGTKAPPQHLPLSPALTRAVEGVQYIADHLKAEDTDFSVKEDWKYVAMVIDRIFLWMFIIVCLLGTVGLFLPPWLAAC
structure (smiles),measurement,setting,value
"Clc1cccc(-c2cc([C@H]3C[C@@H]4CC[C@H]3N4)cnc2Cl)c1 [5e, 3′-(3-Chlorophenyl)epibatidine]",selectivity for α4β2 nAChR relative to α7 nAChR,α4β2 nAChR,greater than 2000 fold
same,times more potent as an antagonist than varenicline in the hot-plate test,mice [1],5.9 times
"Clc1ccc([C@@H]2C[C@H]3CC[C@@H]2N3)cn1 [(+)-epibatidine, epibatidine]",ED50 mg/kg tail-flick,mice [2],0.0061 ^e mg/kg
"c1cnc2cc3c(cc2n1)[C@@H]1CNC[C@H]3C1 [varenicline, reference compound]",ED50 mg/kg spontaneous activity,mice [3],2.1 mg/kg
same,agonist activity in the hot-plate test,mice [4],inactive
same,AD50 (µg/kg) hot-plate,mice [5],470 µg/kg
same,AD50 (µg/kg) tail-flick,mice [6],0.2 µg/kg
same,ED50 mg/kg hypothermia,mice [7],2.8 mg/kg
same,agonist activity in the tail-flick test,mice [2],inactive
"Nc1cccc(-c2cc([C@H]3C[C@@H]4CC[C@H]3N4)cnc2Cl)c1 [5j, 3′-(3-Aminophenyl)epibatidine]","times weaker than epibatidine (1), spontaneous activity",mice [8],30 times
same,"times weaker than epibatidine (1), hot-plate",mice [9]; ratio of ED50 values,75 times
same,AD50 (µg/kg) hot-plate,"mice [1]; mouse, antagonism of nicotine-induced antinociception, (confidence limits)",26 (5–90) µg/kg
same,times more potent as an antagonist than varenicline in the hot-plate test,mice [1],18 times
same,"times weaker than epibatidine (1), hypothermia",mice [10],76 times
same,"times weaker than epibatidine (1), tail-flick",mice [11]; ratio of ED50 values,57 times
"COc1ccc(-c2cc([C@H]3C[C@@H]4CC[C@H]3N4)cnc2Cl)cc1 [5k, 3′-(4-Methoxylphenyl)epibatidine]",ED50,mice [12],10 µg/kg
"Clc1ccc([C@@H]2C[C@H]3CC[C@@H]2N3)cn1 [(−)-epibatidine, epibatidine]",ED50 mg/kg tail-flick,mice [2],0.0066 ^e mg/kg
"Fc1cccc(-c2cc([C@H]3C[C@@H]4CC[C@H]3N4)cnc2Cl)c1 [5c, 3′-(3-Fluorophenyl)epibatidine]",times more potent as an antagonist than varenicline in the hot-plate test,mice [1],5.5 times
Clc1ncc([C@H]2C[C@@H]3CC[C@H]2N3)cc1-c1ccccc1 [5a],ED50 mg/kg spontaneous activity,mice [3]; (confidence limits),0.35 ^g (0.2–0.85) mg/kg
same,times higher affinity at the α4β2 nAChR than nicotine,α4β2 nAChR,71 times
same,times higher affinity at the α4β2 nAChR than varenicline,α4β2 nAChR,6 times
same,ED50 mg/kg hot-plate,mice [4]; (confidence limits),1.0 ^g (0.5–2.0) mg/kg
same,ED50 mg/kg hypothermia,mice [7]; (confidence limits),0.4 ^g (0.1–0.9) mg/kg
same,ED50 mg/kg tail-flick,mice [2]; (confidence limits),0.7 ^g (0.5–1.0) mg/kg
"CN(C)c1cccc(-c2cc([C@H]3C[C@@H]4CC[C@H]3N4)cnc2Cl)c1 [5m, 3′-(3-Dimethylaminophenyl)epibatidine]",agonist activity in the hot-plate test,mice [9]; mouse,did not have agonist activity
same,agonist activity in the tail-flick test,mice [11]; mouse,did not have agonist activity
